Source: ChEMBL document CHEMBL4680079, “Discovery of a Quinoline-4-carboxamide Derivative with a Novel Mechanism of Action, Multistage Antimalarial Activity, and Potent in Vivo Efficacy” (J Med Chem, 2016)
≈ marks a conversion by molar mass, not a printed value.

Assays:
Plasmodium falciparum [1] = assay: Antiplasmodial activity against chloroquine-sensitive Plasmodium falciparum 3D7 infected in human red blood cells assessed as growth inhibition by SYBR Green fluorescence assay; format: functional, organism-based, RBC; details: 3D7, Erythrocyte
Summary of the method: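 P. falciparum 3D7 grown in 5% human red cells in RPMI 1640 (pH 7.3) with 0.5% Albumax II, hypoxanthine and gentamicin at 37°C under 1% O₂/3% CO₂. Growth measured by SYBR green fluorescence (ex 485/em 528 nm), with mefloquine as assay control. EC50 calculated.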

MRC5 = assay: Antiproliferative activity against human MRC5 cells assessed as reduction in cell viability after 68 hrs by resazurin dye based fluorescence assay; details: MRC5, 68 h
Summary of the method: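 MRC-5 fibroblasts plated overnight as monolayers, exposed to compound pre-diluted in MEM for 68 h. Resazurin then added (final 50 μM) for 3 h, fluorescence read at ex 528/em 590 nm. Signal converted to % inhibition against high- and no-inhibition controls. Plates accepted at Z' > 0.5.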

[2] = Permeability of the compound at 10 uM incubated for 5 hrs by UPLC-MS/MS analysis based PAMPA method; format: ADME; details: read-out: permeability
Summary of the method: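 PAMPA run on a lipid-oil-lipid tri-layer filter at pH 7.4. Compound at 10 μM in PBS (DMSO ≤5%) in donor wells, PBS in acceptor wells, kept 5 h at room temperature. Both compartments quantified by UPLC-MS/MS. Data accepted only when recovery exceeded 70%.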

Plasmodium falciparum [3] = assay: Antiplasmodial activity against late stage (IV/V) Plasmodium falciparum NF54 gametocytes transfected with GFP-LUC assessed as growth inhibition incubated for 72 hrs by mitotracker Red-CMXROS dye based fluorescence microscopic analysis; format: functional, organism-based; details: NF54, 72 h
Summary of the method: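 NF54 pfs16-LUC-GFP stage IV–V gametocytes (10% parasitaemia, 0.1% haematocrit) exposed to compound in 0.4% DMSO, three concentrations per log, for 72 h at 37°C under 5% CO2/5% O2/90% N2. MitoTracker Red CM-H2Xros then added for 16 h and viable gametocytes counted by imaging.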

[4] = Intrinsic clearance in CD1 mouse liver microsomes at 0.5 uM in presence of NADPH incubated upto 30 mins by UPLC-MS/MS analysis; format: ADME, Microsome; details: 0.5 h
Summary of the method: (§1)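 Compound at 0.5 μM incubated with female CD1 mouse, male Sprague-Dawley rat or pooled human liver microsomes (0.5 mg/mL, 50 mM potassium phosphate, pH 7.4). Reaction started with excess NADPH. Samples taken at 0-30 min, quenched in acetonitrile, analysed by UPLC-MS/MS. Verapamil used as control, single time course.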

[5] = Kinetic aqueous solubility of the compound by laser nephelometry; format: physicochemical; details: read-out: Kinetic_solubility
Summary of the method: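 Kinetic solubility measured by laser nephelometry. DMSO serial dilutions diluted into water to give final 100–5 μg/mL at 1.0% DMSO. Read immediately, in triplicate aliquots.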

Plasmodium berghei [6] = assay: Antiplasmodial activity against Plasmodium berghei ANKA infected in NMRI mouse assessed as reduction in parasitemia at 1 mg/kg, po QD for 4 days; format: functional; design: scale not given: the % may be the effect or the level left; details: time 4 day
Summary of the method: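 Female NMRI mice (n=3 per group, randomized, not blinded) infected with GFP-transfected P. berghei ANKA. Oral dosing once daily for 4 days in 10% DMSO/40% PEG400/50% water or HPMC suspension vehicle. Parasitaemia measured by flow cytometry on blood collected 96 h after infection. Mice watched for toxicity over 4 h post-dose each day.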

Plasmodium berghei [7] = assay: Antiplasmodial activity against Plasmodium berghei ANKA infected in NMRI mouse assessed as survival days at 1 mg/kg, po QD for 4 days; format: functional; details: time 4 day
[8] = Intrinsic clearance in Sprague-Dawley rat liver microsomes at 0.5 uM in presence of NADPH incubated upto 30 mins by UPLC-MS/MS analysis; format: ADME, Microsome; details: 0.5 h; summary of the method: as §1
[9] = Intrinsic clearance in human liver microsomes at 0.5 uM in presence of NADPH incubated upto 30 mins by UPLC-MS/MS analysis; format: ADME, Microsome; details: 0.5 h; summary of the method: as §1
[10] = Protein binding in CD1 mouse plasma measured after 5 hr by UPLC-MS/MS analysis based equilibrium dialysis method; format: ADME, cell-free; details: mouse, 5 h
Summary of the method: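 Equilibrium dialysis of female CD1 mouse plasma spiked at 10 μg/mL (12-14 kDa membrane) against isotonic buffer for 5 h at ~37°C with shaking. Unbound fraction taken as the buffer/plasma peak-area ratio by UPLC-MS/MS. n=6 replicates, run in triplicate.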

Plasmodium berghei [11] = assay: Antiplasmodial activity against Plasmodium berghei ookinete form assessed as growth inhibition incubated for 22 hrs by GFP-based fluorescence microscopic analysis; format: functional, organism-based
[12] = biological target: Voltage-gated inwardly rectifying potassium channel KCNH2 (Homo sapiens, UniProt Q12809); assay: Inhibition of human ERG by IonWorks patch-clamp electrophysiology method
Summary of the method: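 hERG K⁺ channel inhibition measured by IonWorks patch-clamp electrophysiology. Eight-point concentration-response curves made from 3-fold serial dilutions down from the maximum final assay concentration. Each curve generated on 2 occasions.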

Chain of Voltage-gated inwardly rectifying potassium channel KCNH2 (Q12809 whole entry): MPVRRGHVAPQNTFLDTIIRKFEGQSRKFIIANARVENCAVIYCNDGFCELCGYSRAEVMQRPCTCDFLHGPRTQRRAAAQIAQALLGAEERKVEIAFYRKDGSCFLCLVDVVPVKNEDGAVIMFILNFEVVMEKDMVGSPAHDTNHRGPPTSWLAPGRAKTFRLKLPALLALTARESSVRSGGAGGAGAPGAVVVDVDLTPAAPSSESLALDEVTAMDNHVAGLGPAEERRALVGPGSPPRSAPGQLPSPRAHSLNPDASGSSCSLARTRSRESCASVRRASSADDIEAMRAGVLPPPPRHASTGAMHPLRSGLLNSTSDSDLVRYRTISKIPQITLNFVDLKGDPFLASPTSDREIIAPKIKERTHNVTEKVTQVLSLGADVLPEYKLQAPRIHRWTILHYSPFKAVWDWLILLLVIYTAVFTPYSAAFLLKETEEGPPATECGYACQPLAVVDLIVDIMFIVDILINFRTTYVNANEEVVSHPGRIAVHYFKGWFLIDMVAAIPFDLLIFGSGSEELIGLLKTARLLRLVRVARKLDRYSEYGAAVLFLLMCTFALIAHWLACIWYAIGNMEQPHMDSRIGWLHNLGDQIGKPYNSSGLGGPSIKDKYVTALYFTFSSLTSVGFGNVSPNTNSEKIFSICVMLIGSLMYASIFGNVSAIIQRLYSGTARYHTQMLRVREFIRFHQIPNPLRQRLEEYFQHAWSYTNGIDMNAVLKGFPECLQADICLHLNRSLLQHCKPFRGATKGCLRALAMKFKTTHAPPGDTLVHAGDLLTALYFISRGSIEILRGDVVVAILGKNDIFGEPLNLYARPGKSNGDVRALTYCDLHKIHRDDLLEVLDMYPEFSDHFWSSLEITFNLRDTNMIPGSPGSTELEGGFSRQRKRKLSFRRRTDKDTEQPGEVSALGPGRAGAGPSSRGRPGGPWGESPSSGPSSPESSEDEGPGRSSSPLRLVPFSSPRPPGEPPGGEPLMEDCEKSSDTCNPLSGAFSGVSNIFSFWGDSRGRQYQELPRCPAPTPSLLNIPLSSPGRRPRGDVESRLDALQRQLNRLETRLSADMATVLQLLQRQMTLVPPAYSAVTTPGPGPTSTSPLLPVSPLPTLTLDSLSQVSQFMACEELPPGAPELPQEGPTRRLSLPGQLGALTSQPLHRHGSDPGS

| CLH [4] | solubility kinetic [5] | SMILES | EC50 (Plasmodium falciparum [1]) | EC50 (MRC5) | other results |
| --- | --- | --- | --- | --- | --- |
| – | – | O=C(NCCN1CCCC1)c1cc(NCCC2CCOCC2)nc2ccc(F)cc12 | 0.002 µM | > 50 µM | – |
| – | – | O=C(NCCN1CCOCC1)c1cc(NCCCN2CCOCC2)nc2ccc(F)cc12 | 2.5 µM | – | Papp at 5 h, 10 µM [2]: 2.4 ×10⁻⁶ cm/s |
| – | – | COc1cc(C)c2c(Oc3cccc(C(F)(F)F)c3)c(OC)cc(NC(C)CCCN)c2n1 (stereo not drawn) [TAFENOQUINE] | – | – | EC50 (Plasmodium falciparum [3]): 5.25 µM |
| – | – | O=C(NCCN1CCCC1)c1cc(-c2ccc(N3CCOCC3)cc2)nc2ccc(F)cc12 | 0.6 µM | 17 µM | – |
| – | – | O=C(NCCN1CCC(F)(F)C1)c1cc(NCCCN2CCOCC2)nc2ccc(F)cc12 | 18 µM | – | Papp at 5 h, 10 µM [2]: 8.9 ×10⁻⁶ cm/s |
| < 0.5 mL/min/g | > 210 µM | O=C(NCCN1CCOCC1)c1cc(-c2ccc(CN3CCOCC3)cc2)nc2ccc(F)cc12 | 0.012 µM | – | – |
| – | – | CN(C)c1ccc(-c2cc(C(=O)NCCN3CCCC3)c3cc(F)ccc3n2)cc1 | 0.81 µM | 10 µM | – |
| 3.4 mL/min/g | 180 µM (≈ 67.9 µg/mL) | Cc1ccc(-c2cc(C(=O)NCCN3CCCC3)c3cc(F)ccc3n2)cc1 | 0.7 µM | 9 µM | – |
| – | – | O=C(NCCN1CCCC1)c1cc(NCCN2CCOCC2)nc2ccc(F)cc12 | 0.19 µM | 50 µM | – |
| 2 mL/min/g | > 217 µM | O=C(NCCN1CCCC1)c1cc(-c2ccc(CN3CCCC3=O)cc2)nc2ccc(F)cc12 | 0.007 µM | – | Papp at 5 h, 10 µM [2]: 4.9 ×10⁻⁶ cm/s; CLH [8]: 0.6 mL/min/g; CLH [9]: 2 mL/min/g; Activity (Plasmodium berghei [6]): <40% |
| 1.1 mL/min/g | 262 µM (≈ 100 µg/mL) | Cc1ccc(-c2cc(C(=O)NCCCN(C)C)c3cc(Cl)ccc3n2)cc1 | 6.7 µM | 6 µM | – |
| – | – | COc1ccc2nc3cc(Cl)ccc3c(Nc3cc(CN4CCCC4)c(O)c(CN4CCCC4)c3)c2n1 [PYRONARIDINE] | – | – | EC50 (Plasmodium falciparum [3]): 3.11 µM |
| 0.5 mL/min/g | > 201 µM | O=C(NCCN1CCCC1)c1cc(-c2ccc(CN3CCOCC3)cc2Cl)nc2ccc(F)cc12 | 0.003 µM | > 50 µM | PPB [10]: 56% |
| – | – | Cc1ccc(-c2cc(C(=O)NCCN3CCCCC3)c3cc(Cl)ccc3n2)cc1 | 0.32 µM | 7 µM | – |
| – | – | O=C(NCCN1CCCC1)c1cc(N2CCn3ccnc3C2)nc2ccc(F)cc12 | 5.8 µM | > 50 µM | – |
| – | – | O=C(NCCN1CCCC1)c1cc(NCCN2CCCCC2)nc2ccc(F)cc12 | 8.9 µM | 19 µM | – |
| – | – | C[C@@H]1CC[C@H]2[C@@H](C)C(=O)O[C@@H]3O[C@@]4(C)CC[C@@H]1[C@]32OO4 [ARTEMISININ] | – | – | EC50 (Plasmodium falciparum [3]): 0.0008 µM |

| CLH [4] | solubility kinetic [5] | SMILES | EC50 (Plasmodium falciparum [1]) | EC50 (MRC5) | other results |
| --- | --- | --- | --- | --- | --- |
| – | – | O=C(NCCN1CCC(F)CC1)c1cc(NCCCN2CCOCC2)nc2ccc(F)cc12 | 0.9 µM | – | Papp at 5 h, 10 µM [2]: 5.8 ×10⁻⁶ cm/s |
| – | – | Cc1ccc(-c2cc(C(=O)NCCN3CCN(C)CC3)c3cc(Cl)ccc3n2)cc1 | 3.3 µM | 8 µM | – |
| – | – | Cc1ccc(-c2cc(C(=O)NCCN(C)C)c3cc(Cl)ccc3n2)cc1 | 1.2 µM | 9 µM | – |
| – | – | O=C(NCCN1CCCC(F)(F)C1)c1cc(NCCCN2CCOCC2)nc2ccc(F)cc12 | 36 µM | – | Papp at 5 h, 10 µM [2]: 12 ×10⁻⁶ cm/s |
| – | – | O=C(NCCN1CCC(F)(F)CC1)c1cc(NCCCN2CCOCC2)nc2ccc(F)cc12 | 15 µM | – | Papp at 5 h, 10 µM [2]: 9.4 ×10⁻⁶ cm/s |
| – | – | Cc1ccc(-c2cc(C(=O)Nc3cccnc3)c3cc(Cl)ccc3n2)cc1 | 0.29 µM | 21 µM | – |
| – | – | CN1CCN(c2cc(C(=O)NCCN3CCCC3)c3cc(F)ccc3n2)CC1 | 34 µM | 20 µM | – |
| 2.1 mL/min/g | 13 µM (≈ 5.12 µg/mL) | Cc1ccc(-c2cc(C(=O)NCCN3CCCC3)c3cc(Cl)ccc3n2)cc1 | 0.44 µM | 7 µM | – |
| 2.3 mL/min/g | 210 µM (≈ 99.1 µg/mL) | O=C(NCCN1CCCC1)c1cc(N2CCC(N3CCOCC3)CC2)nc2ccc(Cl)cc12 | 0.15 µM | 13 µM | – |
| – | – | Cc1cc(Nc2cc(C(=O)NCCN3CCCC3)c3cc(F)ccc3n2)on1 | > 50 µM | > 50 µM | – |
| 11 mL/min/g | 12 µM (≈ 4.92 µg/mL) | Cc1ccc(-c2cc(C(=O)NCCN3CCOCC3)c3cc(Cl)ccc3n2)cc1 | 3.6 µM | 26 µM | – |
| – | – | O=C(NCCN1CCCC1)c1cc(-c2cccc(CN3CCOCC3)c2)nc2ccc(F)cc12 | 11 µM | – | – |
| 8.6 mL/min/g | 36 µM (≈ 12.9 µg/mL) | Cc1ccc(-c2cc(C(=O)Nc3cccnc3)c3cc(F)ccc3n2)cc1 | 0.35 µM | 50 µM | – |
| – | – | O=C(NCCN1CCCC1)c1cc(-c2ccc(C(=O)N3CCOCC3)cc2)nc2ccc(F)cc12 | 0.14 µM | > 50 µM | – |
| 5.3 mL/min/g | 39 µM (≈ 16.3 µg/mL) | Cc1ccc(-c2cc(C(=O)Nc3cccnc3)c3cc(Br)ccc3n2)cc1 | 0.12 µM | 21 µM | – |
| 0.5 mL/min/g | 220 µM (≈ 100 µg/mL) | O=C(NCCN1CCCC1)c1cc(N2CCC(N3CCOCC3)CC2)nc2ccc(F)cc12 | 0.68 µM | 25 µM | – |
| – | – | Cc1ccc(-c2cc(C(=O)Nc3cccnc3)c3ccccc3n2)cc1 | 0.99 µM | > 50 µM | – |

| SMILES | CLH [4] | solubility kinetic [5] | EC50 (Plasmodium falciparum [1]) | EC50 (MRC5) | other results |
| --- | --- | --- | --- | --- | --- |
| O=C(NCCN1CCCC1)c1cc(-c2ccc(CN3CCOCC3)c(F)c2)nc2ccc(F)cc12 | 1 mL/min/g | > 208 µM | 0.0006 µM | 19 µM | Papp at 5 h, 10 µM [2]: 6.3 ×10⁻⁶ cm/s; Activity (Plasmodium berghei [6]): 99.8%; Survival (Plasmodium berghei [7]): 11 days |
| O=C(NCCN1CCCC1)c1cc(-c2ccc(CN3CCS(=O)(=O)CC3)cc2)nc2ccc(F)cc12 | < 0.5 mL/min/g | 171 µM (≈ 87.3 µg/mL) | 0.0006 µM | 41 µM | Papp at 5 h, 10 µM [2]: 1.4 ×10⁻⁶ cm/s; CLH [8]: 0.8 mL/min/g; Activity (Plasmodium berghei [6]): 99%; Survival (Plasmodium berghei [7]): 7 days |
| O=C(NCCN1CCCC1)c1cc(-c2ccc(S(=O)(=O)N3CCOCC3)cc2)nc2ccc(F)cc12 | 1.9 mL/min/g | 109 µM (≈ 55.9 µg/mL) | 0.004 µM | 21 µM | EC50 (Plasmodium berghei [11]): 0.015 µM; EC50 (Plasmodium falciparum [3]): 0.152 µM; Papp at 5 h, 10 µM [2]: 2.9 ×10⁻⁶ cm/s; PPB [10]: 75%; IC50 [12]: 11 µM |
